Molecules are shown by their SMILES. Active and inactive are the calls of the source. No cut-off for these calls is given here.

Experiment [1] relates to HeLa S3. Kind of experiment: Induction of mitotic arrest in human HeLaS3 cells assessed as abnormal multipolar spindles at 1 uM after 6 hrs by immunofluorescence staining. Format: functional, cell-based. The procedure, abridged:
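HeLa S3 at 3 × 10^4 cells/mL grown on coverslips, treated 6 h, fixed in -20 °C MeOH for 5 min. Anti-α-tubulin DM1A (1:250) in PBS with 0.5% BSA for 1 h at 37 °C, then Alexa488 anti-mouse IgG (1:2000) for 1 h. DAPI 0.1 µg/mL for chromosomes; spindles examined by fluorescence microscopy. DMSO control.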

Experiment [2] can be described thus: Cell cycle arrest in human HeLaS3 cells assessed as accumulation at G2/M phase at 1 uM after 24 hrs by flow cytometric analysis. It is filed as functional, cell-based. Particulars: HeLa S3. Summed up: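 HeLa S3 cells at 3 × 10^4 cells/mL exposed to compound for 24 h, harvested, fixed in 70% EtOH at -20 °C, stained with propidium iodide; DNA content read by flow cytometry. DMSO-treated cells as control. Cells kept in DMEM with 10% FCS at 37 °C, 5% CO2.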

A short description of experiment [3]: Cytotoxicity against human HeLaS3 cells after 48 hrs by WST8 assay. Format: functional, cell-based. To be noted: HeLa S3, 48 h. Summed up: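 HeLa S3 seeded at 3 × 10^3 cells/well, left overnight, then given a range of compound concentrations for 48 h. WST-8 added for 2 h and absorbance read at 450 nm. Viability (% control) = (sample − blank)/(0 µM well − blank) × 100. Cells in DMEM + 10% FCS, 37 °C, 5% CO2.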
A general note: Formazan colour is commonly taken as a measure of viable cells.

The subject of experiment [4] is HeLa S3. Kind of experiment: Ratio of glaziovianin A IC50 to compound IC50 for human HeLaS3 cells. Format: functional.

In general, IC50 refers to the concentration that inhibits the measured activity by half. Read a high IC50 as a need for much substance. On to `C#CCOc1cc2occ(-c3cc(OC)c4c(c3OC)OCO4)c(=O)c2cc1OC`, for which the result (with HeLa S3 [1]; in experiment [2]) was Active. For the same compound, in experiment [3], the IC50 turned out to be 0.17 µM. For the same compound, the “Ratio IC50” value with HeLa S3 [4] was determined as 3.5. Compound `COc1cc2c(=O)c(-c3cc(OC)c4c(c3OC)OCO4)coc2cc1OCCCCCC(=O)NCCCCCCNC(=O)CCCC[C@@H]1SC[C@@H]2NC(=O)N[C@@H]21` registered an IC50 in experiment [3] of 15.2 µM. Besides, in the experiment with HeLa S3 [4], the “Ratio IC50” value was found to be 0.039. Regarding `COc1cc2c(=O)c(-c3cc(OC)c4c(c3OC)OCO4)coc2cc1OC/C=C/CCC(=O)NCCCCCCNC(=O)CCCC1=C2C(C)=CC(C)=[N+]2[B-](F)(F)n2c(C)cc(C)c21`, in experiment [3], the half-maximal inhibitory concentration (IC50) amounted to 17.4 µM. Besides, the “Ratio IC50” value with HeLa S3 [4] is recorded as 0.034. Turning to `COc1cc2occ(-c3cc(OC)c4c(c3OC)OCO4)c(=O)c2cc1OC` [GLAZIOVIANIN A], the outcome (with HeLa S3 [1]; in experiment [2]) was Active. Moreover, the IC50 in experiment [3] is 0.59 µM. With `COc1cc2occ(-c3cc(OC)c(OC)c(OC)c3OC)c(=O)c2cc1OC`, the half-maximal inhibitory concentration (IC50) in experiment [3] came out at 22 µM. Besides, in the experiment with HeLa S3 [4], the “Ratio IC50” value is 0.027. `COc1cc2c(=O)c(-c3cc(OC)c4c(c3OC)OCO4)coc2cc1OC1O[C@H](CO)[C@@H](O)[C@H](O)[C@H]1O` (mixture of isomers) gave an IC50 in experiment [3] of more than 100 µM.

Compound `COc1cc2c(=O)c(-c3cc(OC)c4c(c3OC)OCO4)coc2cc1OC/C=C/CCC(=O)NCCCCCCNC(=O)CCCC[C@@H]1SC[C@@H]2NC(=O)N[C@@H]21` came in with an IC50 in experiment [3] of 15.5 µM. Further, the “Ratio IC50” value with HeLa S3 [4] is on record as 0.038. In the case of `COc1cc2c(=O)c(-c3cc(OC)c4c(c3OC)OCO4)coc2cc1O`, in experiment [3], the IC50 was more than 100 µM. Still for that read-out and setting: next, `COc1cc2c(=O)c(-c3cc(OC)c4c(c3OC)OCO4)coc2cc1OC1O[C@H](COC(C)=O)[C@@H](OC(C)=O)[C@H](OC(C)=O)[C@H]1OC(C)=O` (mixture of isomers): more than 100 µM; `COc1cc(-c2coc3cc(OC)c(OC)c(OC)c3c2=O)c(OC)c2c1OCO2`: more than 100 µM; `COc1cc2c(=O)c(-c3cc(OC)c4c(c3OC)OCO4)coc2cc1OCC(O)CO` (stereo not drawn): more than 100 µM. Same read-out and setting: next, `COc1cc2occ(-c3cc(OC)c4c(c3OC)OC(C)(C)O4)c(=O)c2cc1OC`: more than 100 µM. Regarding `C=CCOc1cc2occ(-c3cc(OC)c4c(c3OC)OCO4)c(=O)c2cc1OC`, the result (in the experiment on HeLa S3 [1]; in experiment [2]) was Active. This compound also had an IC50 in experiment [3] of 0.46 µM. For the same compound, the “Ratio IC50” value with HeLa S3 [4] turned out to be 1.3. `COc1cc2c(=O)c(-c3cc(OC)c4c(c3OC)OCO4)coc2cc1OC1CCCCO1` (stereo not drawn): in experiment [3], the IC50 was more than 100 µM. With `COc1cc2c(=O)c(-c3cc(OC)c4c(c3OC)OCO4)coc2cc1OCc1ccccc1`, the result (in the experiment on HeLa S3 [1]; in experiment [2]) was Active. In experiment [3], this compound came in with a half-maximal inhibitory concentration (IC50) of 0.19 µM. Also, the “Ratio IC50” value in the experiment on HeLa S3 [4] is reported as 3.1. With `COc1cc2occ(-c3c(Br)c(OC)c4c(c3OC)OCO4)c(=O)c2cc1OC`, it took 67.8 µM to reach half-maximal inhibition in experiment [3] (IC50). Also, the “Ratio IC50” value in the experiment with HeLa S3 [4] is listed as 0.009. For the compound `COc1cc2occ(-c3ccc4c(c3)OCO4)c(=O)c2cc1OC`, in the experiment on HeLa S3 [4], the “Ratio IC50” value is reported as 0.01.

Values taken from ChEMBL document CHEMBL2146449, “Design, synthesis, and biological evaluation of the analogues of glaziovianin A, a potent antitumor isoflavone” (Bioorg Med Chem, 2012).
